Screening data as filed in PubChem.
MC4R barr agon: MC4R agonists recruiting beta-arrestin, primary screen, cell-based, luminescence, agonist arm of biased-ligand search | U2OS MC4R beta-arrestin complementation; percent of melanotan II response, DMSO zero | Melanocortin receptor 4 (Homo sapiens), P32245 | activation, % at 8.9 µM | 360,000 compounds, 0.98% hits;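 active = activation above a per-plate cutoff, the mean activation of sample wells on that plate plus 3 SD, cut at about 8% in these data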
Target sequence (P32245 whole entry, looked up): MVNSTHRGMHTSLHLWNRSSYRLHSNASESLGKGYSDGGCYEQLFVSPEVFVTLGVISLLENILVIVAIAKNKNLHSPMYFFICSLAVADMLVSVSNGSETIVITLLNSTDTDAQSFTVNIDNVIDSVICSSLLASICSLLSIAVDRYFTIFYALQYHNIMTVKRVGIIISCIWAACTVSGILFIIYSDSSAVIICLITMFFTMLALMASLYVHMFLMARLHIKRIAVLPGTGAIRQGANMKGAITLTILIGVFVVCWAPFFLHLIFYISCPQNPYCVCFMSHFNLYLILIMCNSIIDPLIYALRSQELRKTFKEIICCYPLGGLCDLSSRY
Tb MetRS inh: T. brucei MetRS inhibitors, primary screen, biochemical, luminescence; purified T. brucei MetRS, ATP depletion, Kinase-Glo luminescence; methionyl-tRNA synthetase (Trypanosoma brucei brucei); inhibition, % at 11.9 µM; AID 624268, 2012; 360,000 compounds, 0.4% hits;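 active = inhibition above a per-plate cutoff of the control wells' mean inhibition plus 3 SD, cut at about 5.5% in these data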;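 also: 0% = DMSO wells median and 100% = median of wells with control inhibitor compound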
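Material: parasite MetRS enzyme / Replication: singlicate, one well per compound / Signal: luminescence of leftover ATP / Schedule: 2 h aminoacylation at 25 °C after 15 min preincubation / Medium: HEPES-MgCl2-KCl buffer plus DTT, spermine, BSA, pyrophosphatase / Doses: 11.9 µM single point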
iPSC survival up: enhancers of single-cell hiPSC survival, primary screen, ATPlite luminescence; 100% = ROCK inhibitor wells, 0% = DMSO; survival enhancement, % at 20 µM; 360,000 compounds, 0.044% hits; in the data active = survival enhancement above about 18%;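 also: cells exposed to compounds for 16 hours before the ATP read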
Exocytosis inh: LAMP-1 surface exposure blockers, TALL-104 cells – cell-based, flow cytometry, MLPCN library, primary screen. 360,000 compounds, 0.66% hits. inhibition, % at 10 µM. TALL-104 LAMP-1 surface exposure; cells stimulated with thapsigargin and PMA;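 active = inhibition above about 55%, limit read from the data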
ABCB6 inh 2: ABCB6 transporter inhibitors, primary screen, K562-ABCB6 cells, flow cytometry, MLPCN library; 360,000 compounds, 0.19% hits; fluorescence ratio to DMSO, % at 10 µM; ATP-binding cassette sub-family B member 6 (Homo sapiens), Q9NP58; AID 602162, 2011; K562-ABCB6 porphyrin accumulation, 1 h; stronger effect = lower value;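 active = fluorescence ratio to DMSO below 75%, the collection mean minus 3 SD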;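 also: signal is porphyrin accumulated inside mitochondria; 100% equals median channel fluorescence of DMSO control wells; lower ratio means ABCB6 inhibition with less porphyrin fluorescence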
MC4R antagonist: MC4R antagonists of cAMP signaling, primary screen, cell-based, TR-FRET, antagonist arm of biased-ligand search; Melanocortin receptor 4 (Homo sapiens), P32245; MC4R-expressing cells, MTII-stimulated cAMP, LANCE TR-FRET; inhibition, % at 6.5 µM; 360,000 compounds, 0.48% hits;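 active = inhibition above its plate's cutoff, the mean of tested wells on that plate plus 3 SD, cut at about 29% in these data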;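 also: 0% = Melanotan II alone and 100% = Melanotan II plus saturating MCL0020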
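System – human MC4R-expressing U2OS cells · Also added – Melanotan II · Dosing – one concentration, 6.5 µM nominal · Timing – 30-min compound, 1-h challenge, 1-h detection, room temperature · Measured by – Eu-cAMP/anti-cAMP TR-FRET, emission 671 nm · Replicates – singlicate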
MC4R barr conf: MC4R beta-arrestin agonists, retest, confirmation, cell-based, luminescence, U2OS. shares compounds with MC4R barr agon. U2OS MC4R beta-arrestin recruitment; scaled DMSO 0%, Melanotan II 100%. activation, % at 8.9 µM. 2,400 compounds, 31% hits;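 active = mean activation across replicates above the hit cutoff set in the earlier primary screen, cut at about 8% in these data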
MOR-DOR barr ag: agonists of MOR-DOR heterodimerization, counter-screen for MC4R biased agonist project, cell-based, luminescence | shares compounds with MC4R barr agon | 2,400 compounds, 5.8% hits | U2OS PathHunter beta-arrestin, beta-gal luminescence; percent of deltorphin B response, DMSO zero | activation, % at 9.2 µM;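 active = mean activation across replicates exceeds the hit threshold derived in the earlier primary screen, cut at about 18% in these data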;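 also: 100% = deltorphin B at 0.9 µM final and 0% = DMSO alone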
The depositor's hits bear a star; x = no result given. Compounds with a hit are over-represented: about 2.6% of the library has one in this group of screens.

SMILES | MC4R barr agon | Tb MetRS inh | iPSC survival up | Exocytosis inh | ABCB6 inh 2 | MC4R antagonist | MC4R barr conf | MOR-DOR barr ag
Cc1ccccc1N/C(SCc1cccc(Br)c1)=C(/C#N)C(N)=O | 23* | 0 | -2 | 9 | 105 | 11 | 2 | 9
O=C(Cc1nc2ccccc2[nH]1)c1ccc(Cl)cc1 | 0 | 1 | -1 | 9 | 100 | 1 | x | x
CCCN1C(=O)/C(=C/c2c(NCCCOCC)nc3c(C)cccn3c2=O)SC1=S | -1 | -1 | 0 | -2 | 830 | 5 | x | x
Fc1ccc(CSc2nc3ncc(Br)cc3[nH]2)cc1 | 0 | 3 | -1 | 5 | 86 | 7 | x | x
O=C(COC(=O)c1ccccc1)Nc1ncc([N+](=O)[O-])s1 | -1 | 0 | 3 | -5 | 99 | 4 | x | x
O=C(NCC(c1ccco1)N1CCc2ccccc21)C(=O)Nc1ccccc1 (centres undefined) | 11* | 0 | 0 | 0 | 97 | 6 | 1 | 4
CCOC(=O)C1=C(COC(=O)c2nc(Cl)ccc2Cl)NC(=O)NC1C (centres undefined) | -1 | 0 | 2 | -5 | 96 | -1 | x | x
O=[N+]([O-])c1cccnc1N1CCN(c2ccc(F)cc2)CC1 | 0 | 0 | 0 | -2 | 96 | 0 | x | x
O=C(O)c1ccc(S(=O)(=O)Nc2ccc(O)c(Sc3nc4ccccc4s3)c2)cc1 | -1 | 0 | 0 | -2 | 100 | -7 | x | x
N=C(N)c1ccc(N=Nc2c(O)ccc3c2[nH]c2ccccc23)cc1 | 10.0* | 0 | -2 | 0 | 99 | 0 | 10* | 17
CCN(CC(=O)NCc1ccc(F)cc1)C(=O)c1cc2ccccc2o1 | -2 | 0 | 0 | -14 | 99 | 4 | x | x
Cc1ccccc1N1CCN(S(=O)(=O)c2nnc(NC(=O)c3ccco3)s2)CC1 | 1 | 0 | 0 | 1 | 97 | 2 | x | x
CCOC(=O)COc1c(Br)cc(C2NC(=O)NC(C)=C2C(C)=O)cc1OC (centres undefined) | -1 | -1 | -2 | 2 | 96 | -3 | x | x
Cc1ccccc1OCc1nnc(SCC(=O)Nc2ccc3nc(SCC(=O)Nc4ccccc4)sc3c2)n1C | 18* | -1 | -1 | 0 | 94 | -1 | 6 | 5
O=C(c1ccccc1)c1coc2c1C(=O)c1ccccc1C2=O | 1 | 1 | 0 | 14 | 105 | -7 | x | x
Cc1noc(C)c1COc1ccccc1C(=O)N1CCN(S(=O)(=O)c2ccccc2F)CC1 | -1 | 0 | 0 | -5 | 102 | 26 | x | x
COc1ccc(OC)c(-c2cc(C(=O)Nc3c(C)nn(Cc4ccccc4)c3C)no2)c1 | -1 | 0 | -2 | -1 | 99 | 3 | x | x
CC(NC(C(=O)c1ccccc1)c1ccccc1)c1ccccc1 (centres undefined) | 12* | 0 | -1 | 1 | 99 | 15 | 0 | 6
CCCCCC[C@@H]([C@@H](C)O)n1cnc2c(N)ncnc21 | -1 | 1 | -2 | -1 | 105 | -41 | x | x
CCCNC(=O)C(Cc1ccc(Cl)cc1)NC(=O)c1ccc(-c2ccccc2)cc1 (centres undefined) | 14* | 0 | 4 | 4 | 98 | 5 | 2 | 17
COc1cc(OC)cc(-c2nnc(NC(=O)Cc3ccc(F)cc3)o2)c1 | -2 | -1 | 0 | 1 | 102 | 8 | x | x
Cc1ccc2nc(-c3cccc(NS(C)(=O)=O)c3)cc(-c3ccccc3)c2c1 | 11* | -1 | 0 | 0 | 93 | 0 | 7 | 3
Cc1ccc(-c2nc3ccccc3s2)cc1NC(=O)c1cc(-n2cnnc2)ccc1Cl | 11* | 0 | -1 | -1 | 92 | 14 | 0 | 3
O=C(COc1ccccc1)Nc1ccc(OC(F)(F)C(F)F)c(NC(=O)COc2ccccc2)c1 | 17* | 0 | 2 | 0 | 102 | 0 | 9.9* | 12
O=[N+]([O-])c1ccc(NN=Cc2cccc3ccccc23)nc1 | 2 | 0 | -1 | -2 | 99 | -2 | x | x
SMILES | MC4R barr agon | Tb MetRS inh | iPSC survival up | Exocytosis inh | ABCB6 inh 2 | MC4R antagonist | MC4R barr conf | MOR-DOR barr ag
O=C(NC(=S)Nc1nc(-c2ccccc2)cs1)c1cncc(Br)c1 | 22* | 0 | -1 | 22 | 91 | 5 | 6 | 1
CCCn1c(C)cc(=O)c2cc(NC(=O)c3cnccn3)ccc21 | -3 | -1 | 2 | 0 | 92 | -4 | x | x
O=C(CSc1nc2ccc(NC(=O)CSc3nnnn3Cc3ccccc3)cc2s1)Nc1ccccc1 | 12* | 0 | -1 | 3 | 96 | 4 | 6 | 5
CCN1C(=O)/C(=C2/Sc3ccc(OC)cc3N2C)SC1=Nc1cccc(O)c1 | 14* | 0 | -1 | -7 | 92 | 14 | 17* | 12
Cc1ccc(S(=O)(=O)NC(Cc2ccccc2)C(=O)O)cc1C (centres undefined) | 0 | 0 | 0 | -9 | 102 | -1 | x | x
Cc1ccc(OCC(=O)NC(=S)Nc2cccc(NC(=O)c3ccccc3)c2)cc1 | 15* | -1 | 0 | 0 | 86 | -7 | 17* | 7
CC1(Oc2cccc(F)c2)CCN(Cc2ccc(-c3ccccc3)o2)C1 (centres undefined) | 10.0* | 0 | -2 | 3 | 99 | -3 | 1 | 5
Cc1ccc(-c2nc3ccccc3s2)cc1NC(=S)NC(=O)c1ccccc1 | 2 | 0 | -1 | -2 | 104 | 7 | x | x
CN1CCN(CCCNC(=O)c2ccc(/C=C3/Sc4ccccc4N(Cc4cccc(Cl)c4)C3=O)cc2)CC1 | 10* | -1 | 0 | 75* | 98 | 10 | 16* | 1
CCn1c2ccccc2c2cc(NC(=O)COc3ccc(OC)cc3)ccc21 | 4 | 0 | -2 | -4 | 101 | 16 | x | x
